Shown are actives, neighbours in structure and some others; about 1.7% of the full set was active somewhere.
LMPTP inh = LMPTP (human) inhibition; 0.22% of 360,000 active; inhibition, % at 20 µM; recombinant LMPTP-A, OMFP fluorogenic substrate, fluorescence intensity;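 active = compounds that cut the enzyme signal by at least half of the control window in the single-dose screen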;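 note: plate controls were DMSO wells with enzyme plus substrate for no effect and substrate without enzyme for full effect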
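Assay system: LMPTP-A, protein tyrosine phosphatase of low molecular weight / Medium: pH 6.0 Bis-Tris buffer with DTT and Triton X-100 / Schedule: 50 min enzyme reaction at room temperature, protected from light / Measured by: endpoint fluorescence intensity from OMFP dephosphorylation / Read-out basis: % inhibition relative to no-enzyme and uninhibited control wells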
STEP inh = inhibitors of human striatal-enriched phosphatase STEP | 0.25% of 360,000 active | recombinant STEP, OMFP fluorogenic substrate, fluorescence | inhibition, % at 20 µM | P54829;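 active = inhibition at 20 µM, scaled per plate between control wells, above about 37%, limit read from the data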;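 note: 0% = DMSO with enzyme and substrate and 100% = substrate only without enzyme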
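Also added – OMFP at 25 µM · Test system – STEP tyrosine phosphatase · Technique – FITC-channel fluorescence of OMFP product · Schedule – 20 min at room temperature, dark · Evaluation – control-normalized % inhibition with plate pattern correction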
SUMO1 PPI mod = alters human SUMO1 binding to SIM partners. P63165. SUMO1 binding to a labelled peptide, TR-FRET, 1 h. inhibition, % at 20 µM. 0.33% of 360,000 active. AID 602429; in the data active = inhibition above about 37%
DNMT1 inh = DNMT1 (human) enzyme inhibition | inhibition (reported as % activation of signal), % at 10 µM | 0.83% of 360,000 active | P26358 | DNMT1 molecular beacon, Hinp1I cleavage, fluorescence | AID 588458; in the data active = inhibition above about 50%
Target sequence (P26358 504-1616 limits assumed): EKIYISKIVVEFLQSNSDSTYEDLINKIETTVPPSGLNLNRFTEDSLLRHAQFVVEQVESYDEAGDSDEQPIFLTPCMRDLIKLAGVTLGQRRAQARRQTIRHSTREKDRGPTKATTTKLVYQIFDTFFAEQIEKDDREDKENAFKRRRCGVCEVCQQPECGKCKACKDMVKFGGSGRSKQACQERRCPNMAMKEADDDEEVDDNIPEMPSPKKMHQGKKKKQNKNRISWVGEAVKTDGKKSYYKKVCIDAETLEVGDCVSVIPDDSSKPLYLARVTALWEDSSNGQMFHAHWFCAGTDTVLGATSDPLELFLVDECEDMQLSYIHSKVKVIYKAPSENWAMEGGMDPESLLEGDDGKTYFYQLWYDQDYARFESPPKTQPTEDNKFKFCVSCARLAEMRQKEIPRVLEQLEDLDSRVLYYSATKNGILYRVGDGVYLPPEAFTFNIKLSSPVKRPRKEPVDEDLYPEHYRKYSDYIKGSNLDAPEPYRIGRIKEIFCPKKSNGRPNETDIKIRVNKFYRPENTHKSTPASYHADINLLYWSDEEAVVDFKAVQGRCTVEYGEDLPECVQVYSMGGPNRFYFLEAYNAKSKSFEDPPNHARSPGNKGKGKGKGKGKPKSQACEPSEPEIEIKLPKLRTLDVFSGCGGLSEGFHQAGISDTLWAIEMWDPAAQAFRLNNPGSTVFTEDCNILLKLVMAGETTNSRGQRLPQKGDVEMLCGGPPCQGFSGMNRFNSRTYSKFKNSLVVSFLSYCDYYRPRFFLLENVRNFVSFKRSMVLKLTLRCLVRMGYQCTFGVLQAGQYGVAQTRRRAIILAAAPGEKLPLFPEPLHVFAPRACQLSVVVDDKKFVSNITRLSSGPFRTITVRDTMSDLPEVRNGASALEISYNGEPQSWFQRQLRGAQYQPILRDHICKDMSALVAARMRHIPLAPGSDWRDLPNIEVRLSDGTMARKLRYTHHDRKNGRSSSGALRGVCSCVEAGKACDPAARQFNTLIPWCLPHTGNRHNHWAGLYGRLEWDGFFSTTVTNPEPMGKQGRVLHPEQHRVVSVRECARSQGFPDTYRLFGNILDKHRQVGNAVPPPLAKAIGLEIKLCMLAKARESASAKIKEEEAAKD
Scp1 inh = blocks human Scp-1 phosphatase activity; Q9GZU7; Recombinant Scp1, phosphopeptide, malachite green phosphate absorbance; inhibition, % at 20 µM; 0.88% of 340,000 active; AID 493091;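 active = inhibition above about 50% at 20 µM, limit read from the data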;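 note: plate controls were DMSO wells with enzyme for no effect and wells lacking enzyme for full effect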
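Test system: SCP-1 catalytic domain; Buffer or medium: Acidic Tris acetate buffer with magnesium and detergent; Also added: Phosphorylated 17-residue peptide substrate; Compound: single 20 µM dose, 1% DMSO; Schedule: enzyme reaction 45 min at room temperature, colour 5 min, stabilisation 30 min; Signal: Phosphate-binding colour reagent, absorbance read at 630 nm.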
STEP inh conf = confirmation of human STEP phosphatase inhibitors | 32% of 520 active | recombinant STEP, OMFP fluorogenic substrate, fluorescence | shares compounds with STEP inh | inhibition, % at 20 µM; call rule not given here;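 note: 0% = enzyme with substrate plus DMSO and 100% = substrate without enzyme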
An asterisk follows results filed as active; / = not tested or not shown.

SMILES	LMPTP inh	STEP inh	SUMO1 PPI mod	DNMT1 inh	Scp1 inh	STEP inh conf
CCN1CCN(C(=S)c2ccc(OCC(=O)NCc3ccccc3)cc2)CC1	-2.2	64.5*	1.7	-2.5	-5.5	25.4*
C=CCN(CC=C)S(=O)(=O)c1ccc(F)cc1	-2.2	0.7	-1.3	-0.1	-6.2	/
CN1CCN(C(=S)c2ccc(Br)cc2)CC1	0.9	80.5*	-0.1	-0.3	-1.3	43.1*
NC(=O)CSc1nc2cc(S(=O)(=O)N3CCOCC3)ccc2o1	-0.7	56.2*	-5.2	5.4	7.5	0.8
COc1ccc(NC(=S)NCCCN2CCCC2=O)c(OC)c1	-1.3	46.1*	-5.5	0.2	2.6	23.8

Source: PubChem (Sanford-Burnham Center for Chemical Genomics)
